Test results: ChEMBL document CHEMBL1127576, “Inhibition of human immunodeficiency virus type 1 replication by phosphonoformate- and phosphonoacetate-2',3'-dideoxy-3'-thiacytidine conjugates” (J Med Chem, 1994)

Key:
[1] = Therapeutic index was measured as concentration required to cause 50% death of uninfected MT-4- cells to IC50 concentration required to inhibit syncytia formation by 50% in HIV-1 infected MT-4 cells; assay type: cell-based, MT4; conditions: human, uninfected MT-4 cells and HIV-1 infected MT-4 cells; read-out: TI
Outline: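 Ratio of ID50 to IC50. ID50: uninfected MT-4 cells (2 × 10⁵), three replicate cultures, with graded analogue concentrations; viability by trypan blue exclusion 6 days after drug addition; ID50 is the concentration killing 50% of cells. IC50: 50% inhibition of syncytia in HIV-1-infected MT-4 cells (1 h infection, 37 °C), scored microscopically at day 5.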

MT4 [2] = assay: (§1) Concentration required to inhibit syntica formation by 50% in HIV-1 infected MT-4 cells; assay type: functional, cell-based; conditions: Homo sapiens
Outline: (§2)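 MT-4 cells (3 × 10⁵) infected with diluted HIV-1 for 1 h at 37 °C, washed three times, then cultured with inhibitor. Syncytia were counted by inverted light microscopy 5 days post-infection. IC50 was the concentration giving 50% inhibition of syncytia formation without cell toxicity.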

MT4 [3] = assay: as §1; assay type: ADME, cell-based; conditions: Homo sapiens; outline: as §2

SMILES | selectivity ratio [1] | IC50 (MT4 [2]) [nM] | IC50 (MT4 [3]) [nM]
CC(=O)Nc1ccn(C2CSC(COC(=O)P(=O)(O)O)O2)c(=O)n1 (stereo unspecified) | 500 | 200 | –
CCOP(=O)(OCC)C(=O)OCC1OC(n2ccc(NC(C)=O)nc2=O)CS1 (stereo unspecified) | 350 | 300 | –
O=C(CP(=O)(O)O)Nc1ccn(C2CSC(CO)O2)c(=O)n1 (stereo unspecified) | 10 | – | 100000
Nc1ccn(C2CSC(COC(=O)CP(=O)(O)O)O2)c(=O)n1 (stereo unspecified) | 300 | 1000 | –
CCOP(=O)(CC(=O)Nc1ccn(C2CSC(CO)O2)c(=O)n1)OCC (stereo unspecified) | 100 | 5000 | –
CCOP(=O)(CC(=O)OCC1OC(n2ccc(N)nc2=O)CS1)OCC (stereo unspecified) | 50 | 10000 | –
Nc1ccn(C2CSC(COP(=O)(O)C(=O)O)O2)c(=O)n1 (stereo unspecified) | 10 | 100000 | –
Nc1ccn([C@@H]2CS[C@H](CO)O2)c(=O)n1 [LAMIVUDINE] | 1000 | 100 | –
